ChEMBL document CHEMBL4689842, “EUbOPEN Chemogenomics Library wave 1” (2021)

System: U2OS
Assay: Multiplex assay against U2OS
Assay type: toxicity, cell-based
Details: human
Summary of the method: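 Per cents of healthy-nucleus cells form the tubulin, mitochondrial-mass and membrane-permeability phenotype values. Live cells were stained at seeding with Hoechst33342, BioTracker Green Microtubule Cytoskeleton Dye, MitoTracker Red and Annexin V Alexa Fluor 680. After compound addition they were imaged on a CQ1 microscope at 37°C and 5% CO2, and CellPathfinder machine-learning gating split them into Hoechst high-intensity objects or normal cells, normal cells into healthy, pyknosed or fragmented nuclei, and pyknosed cells into mitotic or apoptotic.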

[1] = 12 h, 1 µM, compound concentration 1 uM, replicate 1
[2] = 12 h, 1 µM, compound concentration 1 uM, replicate 2
[3] = 12 h, 10 µM, compound concentration 10 uM, replicate 1
[4] = 12 h, 10 µM, compound concentration 10 uM, replicate 2
[5] = 24 h, 1 µM, compound concentration 1 uM, replicate 1
[6] = 24 h, 1 µM, compound concentration 1 uM, replicate 2
[7] = 24 h, 10 µM, compound concentration 10 uM, replicate 1
[8] = 24 h, 10 µM, compound concentration 10 uM, replicate 2
[9] = 48 h, 1 µM, compound concentration 1 uM, replicate 1
[10] = 48 h, 1 µM, compound concentration 1 uM, replicate 2
[11] = 48 h, 10 µM, compound concentration 10 uM, replicate 1
[12] = 48 h, 10 µM, compound concentration 10 uM, replicate 2

For `CCn1c(-c2nonc2N)nc2cnc(Oc3cccc(NC(=O)c4ccc(OCCN5CCOCC5)cc4)c3)cc21` [GSK-269962A], the “Population Apoptotic (%)” value [1] was 43%, the “Population Fragmented Nuclei (%)” value [1] was 14% and the “Population Healthy Nuclei (%)” value [1] was 64%. For the same molecule, the “Population Hoechst High Intensity Objects (%)” value [1] was 12%, the “Population Membrane Permeable-Phenotype (%)” value [1] was 13% and the “Population Mitochondria Different-Phenotype (%)” value [1] was 17%. For the same molecule, the “Population Mitotic Cells (%)” value [1] was 56%, the “Population Normal (%)” value [1] was 87% and the “Population Pyknosed Nuclei (%)” value [1] was 21%. For the same molecule, the “Population Tubulin-Different-Phenotype (%)” value [1] was 13%, the “Total Cell Count” value [1] was 156 and the “Population Apoptotic (%)” value [2] was 20%. For the same molecule, the “Population Fragmented Nuclei (%)” value [2] was 20%, the “Population Healthy Nuclei (%)” value [2] was 72% and the “Population Hoechst High Intensity Objects (%)” value [2] was 2%. The “Population Membrane Permeable-Phenotype (%)” value [2] was 14%, the “Population Mitochondria Different-Phenotype (%)” value [2] was 16% and the “Population Mitotic Cells (%)” value [2] was 80%. For the same molecule, the “Population Normal (%)” value [2] was 97%, the “Population Pyknosed Nuclei (%)” value [2] was 7% and the “Population Tubulin-Different-Phenotype (%)” value [2] was 14%. For the same molecule, the “Total Cell Count” value [2] was 45, the “Population Apoptotic (%)” value [3] was 50% and the “Population Fragmented Nuclei (%)” value [3] was 15%. For the same molecule, the “Population Healthy Nuclei (%)” value [3] was 53%, the “Population Hoechst High Intensity Objects (%)” value [3] was 10% and the “Population Membrane Permeable-Phenotype (%)” value [3] was 36%. For the same molecule, the “Population Mitochondria Different-Phenotype (%)” value [3] was 94%, the “Population Mitotic Cells (%)” value [3] was 49% and the “Population Normal (%)” value [3] was 90%. The “Population Pyknosed Nuclei (%)” value [3] was 30%, the “Total Cell Count” value [3] was 121 and the “Population Apoptotic (%)” value [4] was 31%. For the same molecule, the “Population Fragmented Nuclei (%)” value [4] was 20%, the “Population Healthy Nuclei (%)” value [4] was 57% and the “Population Hoechst High Intensity Objects (%)” value [4] was 7%. The “Population Membrane Permeable-Phenotype (%)” value [4] was 45%, the “Population Mitochondria Different-Phenotype (%)” value [4] was 97% and the “Population Mitotic Cells (%)” value [4] was 68%. The “Population Normal (%)” value [4] was 92%, the “Population Pyknosed Nuclei (%)” value [4] was 22% and the “Population Tubulin-Different-Phenotype (%)” value [4] was 100%. For the same molecule, the “Total Cell Count” value [4] was 71, the “Population Apoptotic (%)” value [5] was 43% and the “Population Fragmented Nuclei (%)” value [5] was 10%. The “Population Healthy Nuclei (%)” value [5] was 71%, the “Population Hoechst High Intensity Objects (%)” value [5] was 7% and the “Population Membrane Permeable-Phenotype (%)” value [5] was 6%. The “Population Mitochondria Different-Phenotype (%)” value [5] was 18%, the “Population Mitotic Cells (%)” value [5] was 56% and the “Population Normal (%)” value [5] was 92%. For the same molecule, the “Population Pyknosed Nuclei (%)” value [5] was 17%, the “Population Tubulin-Different-Phenotype (%)” value [5] was 8% and the “Total Cell Count” value [5] was 174. The “Population Apoptotic (%)” value [6] was 75%, the “Population Fragmented Nuclei (%)” value [6] was 11% and the “Population Healthy Nuclei (%)” value [6] was 77%. The “Population Hoechst High Intensity Objects (%)” value [6] was 2%, the “Population Membrane Permeable-Phenotype (%)” value [6] was 1% and the “Population Mitochondria Different-Phenotype (%)” value [6] was 10%. For the same molecule, the “Population Mitotic Cells (%)” value [6] was 25%, the “Population Normal (%)” value [6] was 97% and the “Population Pyknosed Nuclei (%)” value [6] was 11%. The “Population Tubulin-Different-Phenotype (%)” value [6] was 14%, the “Total Cell Count” value [6] was 59 and the “Population Apoptotic (%)” value [7] was 70%. The “Population Fragmented Nuclei (%)” value [7] was 13%, the “Population Healthy Nuclei (%)” value [7] was 55% and the “Population Hoechst High Intensity Objects (%)” value [7] was 9%. The “Population Membrane Permeable-Phenotype (%)” value [7] was 52%, the “Population Mitochondria Different-Phenotype (%)” value [7] was 98% and the “Population Mitotic Cells (%)” value [7] was 29%. The “Population Normal (%)” value [7] was 90%, the “Population Pyknosed Nuclei (%)” value [7] was 30% and the “Total Cell Count” value [7] was 138. The “Population Apoptotic (%)” value [8] was 53%, the “Population Fragmented Nuclei (%)” value [8] was 30% and the “Population Healthy Nuclei (%)” value [8] was 52%. The “Population Hoechst High Intensity Objects (%)” value [8] was 5%, the “Population Membrane Permeable-Phenotype (%)” value [8] was 67% and the “Population Mitochondria Different-Phenotype (%)” value [8] was 97%. For the same molecule, the “Population Mitotic Cells (%)” value [8] was 46%, the “Population Normal (%)” value [8] was 94% and the “Population Pyknosed Nuclei (%)” value [8] was 17%. The “Population Tubulin-Different-Phenotype (%)” value [8] was 100%, the “Total Cell Count” value [8] was 73 and the “Population Apoptotic (%)” value [9] was 48%. For the same molecule, the “Population Fragmented Nuclei (%)” value [9] was 14%, the “Population Healthy Nuclei (%)” value [9] was 70% and the “Population Hoechst High Intensity Objects (%)” value [9] was 4%. For the same molecule, the “Population Membrane Permeable-Phenotype (%)” value [9] was 7%, the “Population Mitochondria Different-Phenotype (%)” value [9] was 22% and the “Population Mitotic Cells (%)” value [9] was 52%. The “Population Normal (%)” value [9] was 95%, the “Population Pyknosed Nuclei (%)” value [9] was 15% and the “Population Tubulin-Different-Phenotype (%)” value [9] was 7%. For the same molecule, the “Total Cell Count” value [9] was 230, the “Population Apoptotic (%)” value [10] was 33% and the “Population Fragmented Nuclei (%)” value [10] was 10%. For the same molecule, the “Population Healthy Nuclei (%)” value [10] was 81%, the “Population Hoechst High Intensity Objects (%)” value [10] was 7% and the “Population Membrane Permeable-Phenotype (%)” value [10] was 8%. The “Population Mitochondria Different-Phenotype (%)” value [10] was 11%, the “Population Mitotic Cells (%)” value [10] was 66% and the “Population Normal (%)” value [10] was 92%. The “Population Pyknosed Nuclei (%)” value [10] was 9%, the “Population Tubulin-Different-Phenotype (%)” value [10] was 17% and the “Total Cell Count” value [10] was 82. For the same molecule, the “Population Apoptotic (%)” value [11] was 64%, the “Population Fragmented Nuclei (%)” value [11] was 21% and the “Population Healthy Nuclei (%)” value [11] was 43%. The “Population Hoechst High Intensity Objects (%)” value [11] was 6%, the “Population Membrane Permeable-Phenotype (%)” value [11] was 71% and the “Population Mitochondria Different-Phenotype (%)” value [11] was 100%. For the same molecule, the “Population Mitotic Cells (%)” value [11] was 35%, the “Population Normal (%)” value [11] was 93% and the “Population Pyknosed Nuclei (%)” value [11] was 34%. For the same molecule, the “Population Tubulin-Different-Phenotype (%)” value [11] was 100%, the “Total Cell Count” value [11] was 169 and the “Population Apoptotic (%)” value [12] was 57%. The “Population Fragmented Nuclei (%)” value [12] was 13%, the “Population Healthy Nuclei (%)” value [12] was 59% and the “Population Hoechst High Intensity Objects (%)” value [12] was 10%. The “Population Membrane Permeable-Phenotype (%)” value [12] was 87%, the “Population Mitochondria Different-Phenotype (%)” value [12] was 97% and the “Population Mitotic Cells (%)” value [12] was 42%. For the same molecule, the “Population Normal (%)” value [12] was 89%, the “Population Pyknosed Nuclei (%)” value [12] was 27% and the “Total Cell Count” value [12] was 108.
